Among the data in ChEMBL document CHEMBL4049407, “Positional Scanning Identifies the Molecular Determinants of a High Affinity Multi-Leucine Inhibitor for Furin and PACE4” (J Med Chem, 2017) are IC50, Ratio Ki and Ki values, retold here.

Square brackets hold non-standard residues; d marks the D form. Peptide text beside a SMILES is read from it. * marks the point of attachment. NH(4-amidinobenzyl) = N=C(N)c1ccc(CN*)cc1

The test system of one test is DU-145. Put plainly: Antiproliferative activity against human DU145 cells assessed as reduction in metabolic activity after 72 hrs by MTT assay. It counts as functional, cell-based. The settings on record: DU-145, 72 h. The procedure, abridged:
(§1)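 Cells kept at 37°C, 5% CO2 in RPMI 1640 (DU145 with 5% FBS, 1500 cells/well; LNCaP with 10% FBS, 2500 cells/well) on poly-L-lysine coated plates. Peptides added 24 h after plating in fresh serum medium at 0, 1, 10, 25, 50, 75, 100, 250 µM for 72 h. MTT 1 mg/mL final for 4 h; formazan dissolved in 2-propanol HCl. Signal normalised to water vehicle; IC50 from dose-response curves.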

For the next test, the species on record is Homo sapiens. Put plainly: Selectivity index, ratio of Ki for recombinant human furin expressed in drosophila S2 cells to Ki for recombinant human PACE4 expressed in drosophila S2 cells. The class given is cell-based. The procedure, abridged:
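Ratio Ki(furin)/Ki(PACE4). […] PACE4 buffer was BisTris pH 6.5; furin buffer was HEPES pH 7.5, or BisTris pH 6.5 for His peptides. Ki fitted by Morrison equation from three independent experiments.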

Another test has as its system LNCaP. Put plainly: Antiproliferative activity against human LNCAP cells assessed as reduction in metabolic activity after 72 hrs by MTT assay. It counts as functional, cell-based. A digest of the protocol:
as §1

For test [1], the target named is T1, Proprotein convertase subtilisin/kexin type 6 (Homo sapiens, UniProt P29122).
T1 sequence (P29122 whole entry): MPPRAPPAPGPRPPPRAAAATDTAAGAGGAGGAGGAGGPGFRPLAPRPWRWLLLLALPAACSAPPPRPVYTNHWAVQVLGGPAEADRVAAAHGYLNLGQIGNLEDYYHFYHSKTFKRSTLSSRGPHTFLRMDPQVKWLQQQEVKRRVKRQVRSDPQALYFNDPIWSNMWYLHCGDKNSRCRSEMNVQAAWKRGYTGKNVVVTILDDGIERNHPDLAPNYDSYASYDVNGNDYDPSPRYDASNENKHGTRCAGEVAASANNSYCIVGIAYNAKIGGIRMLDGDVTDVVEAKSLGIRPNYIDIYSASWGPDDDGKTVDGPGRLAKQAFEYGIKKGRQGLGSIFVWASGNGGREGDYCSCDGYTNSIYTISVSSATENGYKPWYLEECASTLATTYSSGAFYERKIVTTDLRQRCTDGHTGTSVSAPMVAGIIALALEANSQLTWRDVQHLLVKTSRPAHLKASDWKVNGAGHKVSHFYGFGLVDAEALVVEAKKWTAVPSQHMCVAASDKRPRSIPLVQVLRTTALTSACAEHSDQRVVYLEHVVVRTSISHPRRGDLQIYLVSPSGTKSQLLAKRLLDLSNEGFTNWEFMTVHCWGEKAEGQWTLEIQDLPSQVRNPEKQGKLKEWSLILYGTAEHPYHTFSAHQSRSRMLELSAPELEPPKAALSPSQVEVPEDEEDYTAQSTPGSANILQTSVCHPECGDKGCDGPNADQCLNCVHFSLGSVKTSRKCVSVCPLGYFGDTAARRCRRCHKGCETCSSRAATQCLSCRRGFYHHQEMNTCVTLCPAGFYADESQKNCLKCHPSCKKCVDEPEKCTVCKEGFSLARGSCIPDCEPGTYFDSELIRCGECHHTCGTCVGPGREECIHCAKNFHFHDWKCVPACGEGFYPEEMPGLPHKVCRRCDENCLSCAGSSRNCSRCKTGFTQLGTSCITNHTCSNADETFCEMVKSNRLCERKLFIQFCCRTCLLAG
Put plainly: Inhibition of recombinant human PACE4 expressed in drosophila S2 cells using pyrGlu-Arg-Thr-Lys-Arg-7-amido-4-methylcoumarin as substrate after 60 mins by spectrofluorometry method. It counts as cell-based. A digest of the protocol:
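Human recombinant purified PACE4 at 2 units/100 µL (20.18 nM), in 20 mM BisTris pH 6.5, 1 mM CaCl2, 1.8 mg/mL BSA. Substrate 100 µM, KM 4.035 µM. Inhibitor 1 nM to 10 µM; 60 min at 37°C. Fluorescence ex 370 / em 460 nm. Ki by Morrison tight-binding equation; three independent experiments, mean ± SD.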

For a further test, the target named is Furin (Homo sapiens, UniProt P09958). Put plainly: Inhibition of recombinant human furin expressed in drosophila S2 cells using pyrGlu-Arg-Thr-Lys-Arg-7-amido-4-methylcoumarin as substrate after 60 mins by spectrofluorometry method. The class given is cell-based. The procedure, abridged: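 Human recombinant purified furin at 2 units/100 µL (0.54 nM), in 100 mM HEPES pH 7.5, 1 mM CaCl2, 1 mM β-mercaptoethanol, 1.8 mg/mL BSA. His-containing peptides run instead in 20 mM BisTris pH 6.5 with the same additives. Substrate 100 µM, KM 5.04 µM. Inhibitor 1 nM to 10 µM; 60 min at 37°C. Fluorescence ex 370 / em 460 nm. Ki by Morrison equation; triplicate experiments, mean ± SD.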
Sequence of Furin (P09958 whole entry): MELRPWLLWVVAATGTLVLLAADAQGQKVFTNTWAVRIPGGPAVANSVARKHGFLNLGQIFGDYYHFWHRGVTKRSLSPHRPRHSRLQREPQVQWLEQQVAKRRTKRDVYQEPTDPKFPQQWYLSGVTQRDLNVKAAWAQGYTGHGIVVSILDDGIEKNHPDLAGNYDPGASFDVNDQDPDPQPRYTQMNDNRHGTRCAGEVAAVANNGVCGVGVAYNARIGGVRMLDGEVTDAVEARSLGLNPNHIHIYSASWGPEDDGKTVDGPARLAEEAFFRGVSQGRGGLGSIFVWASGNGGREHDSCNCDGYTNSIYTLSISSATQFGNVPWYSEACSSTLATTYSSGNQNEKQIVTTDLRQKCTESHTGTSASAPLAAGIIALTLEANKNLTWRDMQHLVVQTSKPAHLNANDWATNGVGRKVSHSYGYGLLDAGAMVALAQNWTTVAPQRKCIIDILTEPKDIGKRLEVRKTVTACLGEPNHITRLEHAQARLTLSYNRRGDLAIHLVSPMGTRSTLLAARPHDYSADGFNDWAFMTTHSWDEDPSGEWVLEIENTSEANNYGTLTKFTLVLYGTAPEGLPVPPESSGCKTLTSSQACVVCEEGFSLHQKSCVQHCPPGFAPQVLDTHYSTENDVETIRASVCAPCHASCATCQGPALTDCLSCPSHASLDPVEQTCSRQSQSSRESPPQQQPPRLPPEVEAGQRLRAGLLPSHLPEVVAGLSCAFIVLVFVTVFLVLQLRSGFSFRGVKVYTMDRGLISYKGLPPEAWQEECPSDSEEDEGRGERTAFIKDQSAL

`CC(=O)N[C@@H](CC(C)C)C(=O)N[C@@H](Cc1c[nH]c2ccccc12)C(=O)N[C@@H](CC(C)C)C(=O)N[C@@H](CC(C)C)C(=O)N[C@@H](CCCNC(=N)N)C(=O)N[C@H](C(=O)N[C@@H](CCCCN)C(=O)NCc1ccc(C(=N)N)cc1)C(C)C` (Ac-LWLLRVK-{NH(4-amidinobenzyl)}): the IC50 was 35000 nM in the test with DU-145 and 50000 nM with LNCaP. Also, the Ratio Ki in the test filed under Homo sapiens turned out to be 1.6. Further, the Ki amounted to 8 nM in test [1] and 13 nM on Furin.

On to `CC(=O)N[C@@H](CC(C)C)C(=O)N[C@@H](CC(C)C)C(=O)N[C@@H](CC(C)C)C(=O)N[C@H](C(=O)N[C@@H](CCCNC(=N)N)C(=O)N[C@H](C(=O)N[C@@H](CCCCN)C(=O)NCc1ccc(C(=N)N)cc1)C(C)C)C(C)C` (Ac-LLLVRVK-{NH(4-amidinobenzyl)}), for which the IC50 stood at 45000 nM with DU-145 and 60000 nM in the test with LNCaP. Also, the Ratio Ki in the test listed under Homo sapiens was determined as 1.9. Also, the Ki in test [1] worked out at 2.1 nM; on Furin it was 4 nM.

On to `CC(=O)N[C@@H](Cc1ccc(O)cc1)C(=O)N[C@@H](CC(C)C)C(=O)N[C@@H](CC(C)C)C(=O)N[C@@H](CC(C)C)C(=O)N[C@@H](CCCNC(=N)N)C(=O)N[C@H](C(=O)N[C@@H](CCCCN)C(=O)NCc1ccc(C(=N)N)cc1)C(C)C` (Ac-YLLLRVK-{NH(4-amidinobenzyl)}), for which the IC50 stood at 23000 nM in the test with DU-145 and 160000 nM in the test with LNCaP. The Ratio Ki in the test filed under Homo sapiens was determined as 0.6. For the same molecule, the Ki in test [1] turned out to be 6.2 nM; on Furin it was 4 nM.

With `CC(=O)N[C@H](C(=O)N[C@@H](CC(C)C)C(=O)N[C@@H](CC(C)C)C(=O)N[C@@H](CC(C)C)C(=O)N[C@@H](CCCNC(=N)N)C(=O)N[C@H](C(=O)N[C@@H](CCCCN)C(=O)NCc1ccc(C(=N)N)cc1)C(C)C)[C@@H](C)O` (Ac-TLLLRVK-{NH(4-amidinobenzyl)}), the IC50 in the test on DU-145 came out at 140000 nM; with LNCaP it was 110000 nM. The Ratio Ki in the test filed under Homo sapiens stood at 0.6. For the same molecule, the figures for the Ki (in test [1]; on Furin) were 4 nM and 2.4 nM, respectively.

In the case of `CC(=O)N[C@H](C(=O)N[C@@H](CC(C)C)C(=O)N[C@@H](CC(C)C)C(=O)N[C@@H](CC(C)C)C(=O)N[C@@H](CCCNC(=N)N)C(=O)N[C@H](C(=O)N[C@@H](CCCCN)C(=O)NCc1ccc(C(=N)N)cc1)C(C)C)C(C)C` (Ac-VLLLRVK-{NH(4-amidinobenzyl)}), the IC50 was determined as 75000 nM in the test with DU-145 and 70000 nM in the test with LNCaP. In addition, in the test filed under Homo sapiens, the Ratio Ki stood at 0.8. Besides, the Ki in test [1] came out at 5 nM; at Furin, 4 nM.

For `CC(=O)N[C@@H](Cc1ccccc1)C(=O)N[C@@H](CC(C)C)C(=O)N[C@@H](CC(C)C)C(=O)N[C@@H](CC(C)C)C(=O)N[C@@H](CCCNC(=N)N)C(=O)N[C@H](C(=O)N[C@@H](CCCCN)C(=O)NCc1ccc(C(=N)N)cc1)C(C)C` (Ac-FLLLRVK-{NH(4-amidinobenzyl)}), the IC50 with DU-145 is 30000 nM; with LNCaP, 41000 nM. Further, in the test filed under Homo sapiens, the Ratio Ki turned out to be 1. The Ki (in test [1]; on Furin) was 9 nM each time.

In the case of `CC(=O)N[C@@H](CC(C)C)C(=O)N[C@@H](CC(C)C)C(=O)N[C@@H](Cc1ccc(O)cc1)C(=O)N[C@@H](CC(C)C)C(=O)N[C@@H](CCCNC(=N)N)C(=O)N[C@H](C(=O)N[C@@H](CCCCN)C(=O)NCc1ccc(C(=N)N)cc1)C(C)C` (Ac-LLYLRVK-{NH(4-amidinobenzyl)}), the IC50 turned out to be 50000 nM in the test with DU-145 and 130000 nM in the test with LNCaP. Moreover, the Ratio Ki in the test listed under Homo sapiens came out at 1.2. Moreover, the Ki amounted to 4.8 nM in test [1] and 5.9 nM on Furin.

As for `CC(=O)N[C@H](CC(C)C)C(=O)N[C@@H](CC(C)C)C(=O)N[C@@H](CC(C)C)C(=O)N[C@@H](CC(C)C)C(=O)N[C@@H](CCCNC(=N)N)C(=O)N[C@H](C(=O)N[C@@H](CCCCN)C(=O)NCc1ccc(C(=N)N)cc1)C(C)C` (Ac-[dL]LLLRVK-{NH(4-amidinobenzyl)}), the IC50 in the test with DU-145 is 25000 nM; with LNCaP, 40000 nM. The Ratio Ki in the test filed under Homo sapiens is 2. For the same molecule, the Ki in test [1] is 4.9 nM; on Furin, 9.8 nM.

With `CC[C@H](C)[C@H](NC(=O)[C@H](CC(C)C)NC(=O)[C@H](CC(C)C)NC(=O)[C@H](CC(C)C)NC(C)=O)C(=O)N[C@@H](CCCNC(=N)N)C(=O)N[C@H](C(=O)N[C@@H](CCCCN)C(=O)NCc1ccc(C(=N)N)cc1)C(C)C` (Ac-LLLIRVK-{NH(4-amidinobenzyl)}), the values for the IC50 in the test with DU-145 and in the test on LNCaP were 50000 nM and 28000 nM, respectively. Also, the Ratio Ki in the test listed under Homo sapiens is 3.4. Moreover, the Ki in test [1] turned out to be 8 nM; at Furin it was 27 nM.

As to `CC[C@H](C)[C@H](NC(=O)[C@H](CC(C)C)NC(=O)[C@H](CC(C)C)NC(C)=O)C(=O)N[C@H](C(=O)N[C@@H](CCCNC(=N)N)C(=O)N[C@H](C(=O)N[C@@H](CCCCN)C(=O)NCc1ccc(C(=N)N)cc1)C(C)C)[C@@H](C)CC`, the IC50 was determined as 20000 nM with DU-145 and 30000 nM in the test on LNCaP. The Ratio Ki in the test filed under Homo sapiens was 0.8. Moreover, the inhibitory constant (Ki) in test [1] is 9.8 nM; on Furin, 8.1 nM.

`CC(=O)N[C@@H](CCC(N)=O)C(=O)N[C@@H](CC(C)C)C(=O)N[C@@H](CC(C)C)C(=O)N[C@@H](CC(C)C)C(=O)N[C@@H](CCCNC(=N)N)C(=O)N[C@H](C(=O)N[C@@H](CCCCN)C(=O)NCc1ccc(C(=N)N)cc1)C(C)C` (Ac-QLLLRVK-{NH(4-amidinobenzyl)}): the IC50 in the test with DU-145 is 150000 nM; in the test with LNCaP, above 250000 nM. Further, the Ratio Ki in the test filed under Homo sapiens was 1. The Ki (in test [1]; on Furin) was 3 nM throughout.

For the molecule `CC(=O)N[C@@H](Cc1c[nH]c2ccccc12)C(=O)N[C@@H](CC(C)C)C(=O)N[C@@H](CC(C)C)C(=O)N[C@@H](CC(C)C)C(=O)N[C@@H](CCCNC(=N)N)C(=O)N[C@H](C(=O)N[C@@H](CCCCN)C(=O)NCc1ccc(C(=N)N)cc1)C(C)C` (Ac-WLLLRVK-{NH(4-amidinobenzyl)}), the IC50 with DU-145 turned out to be 23000 nM; in the test with LNCaP, 39000 nM. For the same molecule, in the test filed under Homo sapiens, the Ratio Ki is 0.7. Besides, the Ki in test [1] amounted to 9 nM; at Furin, 6 nM.

Consider `CC(=O)N[C@@H](CC(C)C)C(=O)N[C@@H](Cc1ccccc1)C(=O)N[C@@H](CC(C)C)C(=O)N[C@@H](CC(C)C)C(=O)N[C@@H](CCCNC(=N)N)C(=O)N[C@H](C(=O)N[C@@H](CCCCN)C(=O)NCc1ccc(C(=N)N)cc1)C(C)C` (Ac-LFLLRVK-{NH(4-amidinobenzyl)}), for which the IC50 in the test with DU-145 was determined as 36000 nM; in the test with LNCaP, 31000 nM. In addition, in the test listed under Homo sapiens, the Ratio Ki was determined as 0.9. Besides, the Ki in test [1] turned out to be 8 nM; at Furin, 7 nM.

For `CC(=O)N[C@@H](CC(=O)O)C(=O)N[C@@H](CC(C)C)C(=O)N[C@@H](CC(C)C)C(=O)N[C@@H](CC(C)C)C(=O)N[C@@H](CCCNC(=N)N)C(=O)N[C@H](C(=O)N[C@@H](CCCCN)C(=O)NCc1ccc(C(=N)N)cc1)C(C)C` (Ac-DLLLRVK-{NH(4-amidinobenzyl)}), the IC50 came to 90000 nM with DU-145 and 40000 nM in the test with LNCaP. For the same molecule, in the test listed under Homo sapiens, the Ratio Ki was determined as 0.7. Moreover, the Ki in test [1] stood at 12 nM; on Furin it was 8 nM.
